How the values were obtained:
[1] = system: HCC827; experiment: Antiproliferative activity against human HCC827 cells harboring EGFR E746-A750 deletion mutant; type: functional, cell-based
[2] = Half life in human liver microsomes; type: ADME, microsome
[3] = Half life in mouse liver microsomes; type: ADME, microsome
[4] = Intrinsic clearance in rat liver microsomes; type: ADME, microsome; conditions: read-out: CLH
[5] = Intrinsic clearance in dog liver microsomes; type: ADME, Canis lupus familiaris, microsome; conditions: read-out: CLH
[6] = AUC (0 to infinity) in Sprague-Dawley rat at 10 mg/kg, po administered via gavage by LC-MS/MS analysis; type: ADME, organism-based; parameters: dose 10 mg/kg, route oral, time infinity; conditions: in vivo
[7] = MRT in Sprague-Dawley rat at 10 mg/kg, po administered via gavage by LC-MS/MS analysis; type: ADME, organism-based; conditions: in vivo
Summary of the method: (§1)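 Male Sprague-Dawley rats (200-240 g) received 1 mg/kg by tail-vein injection in 2% DMSO, 20% PEG400 and 78% buffered saline, or 10 mg/kg by oral gavage in 0.5% methylcellulose. Orbital sinus blood was drawn into heparinized tubes at 2, 5, 15 and 30 min and at 1, 2, 4, 8, 12 and 24 h, then centrifuged. Plasma was measured by LC/MS/MS in SRM mode, with non-compartmental analysis.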

[8] = Oral bioavailability in Sprague-Dawley rat at 10 mg/kg administered via gavage after 24 hrs by LC-MS/MS analysis; type: ADME, organism-based; conditions: in vivo; summary of the method: as §1
[9] = Clearance in Sprague-Dawley rat at 1 mg/kg, iv after 24 hrs by LC-MS/MS analysis; type: ADME, organism-based; conditions: in vivo; summary of the method: as §1
[10] = system: NCI-H1975; experiment: In vivo anti tumor activity against human NCI-H1975 cells xenografted in nude C.B-17 SCID mouse model assessed as tumor growth inhibition at 5 mg/kg, ig for 18 days measured twice a week relative to control; type: functional; conditions: NCI-H1975, po, 432 h, read-out: TGI
Summary of the method: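 H1975 s.c. xenografts (5 × 10^6 cells) were grown in C.B-17 SCID mice and randomized at 100-150 mm3 (n = 9). Mice were dosed intragastrically once daily for 18 days against a PBS control. TGI% = (TWcontrol − TWtreatment)/TWcontrol × 100, where TW is the mean tumor weight on day 18.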

[11] = system: Mus musculus; experiment: Toxicity in nude C.B-17 SCID mouse model xenografted with human NCI-H1975 cells assessed as mortality at 5 to 20 mg/kg, ig for 18 days; type: organism-based; conditions: in vivo, po, 432 h
Summary of the method: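 H1975 xenografts were set up by subcutaneous inoculation of 5 × 10^6 cells into C.B-17 SCID mice. At a mean tumor volume of 100-150 mm3, mice were randomized into groups of n = 9. They were dosed intragastrically once daily for 18 days at 5, 10 or 20 mg/kg, given as 0.1 mL/10 g body weight. The control group received PBS, and tumors were caliper-measured twice weekly.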

[12] = target: Voltage-gated inwardly rectifying potassium channel KCNH2 (Homo sapiens, UniProt Q12809); experiment: Inhibition of human ERG expressed in HEK293 cells by lonWorks Quattro analysis; type: cell-based
[13] = target: Serine/threonine-protein kinase B-raf (Homo sapiens) (UniProt P15056); experiment: Inhibition of BRAF (unknown origin) at 1 uM relative to control
[14] = target: Cyclin-dependent kinase 1/cyclin B1 (Homo sapiens) (UniProt P06493+P14635); experiment: Inhibition of CDK1/cyclin B (unknown origin) at 1 uM relative to control; type: protein-complex assay
[15] = target: Serine/threonine-protein kinase Chk1 (Homo sapiens) (UniProt O14757); experiment: Inhibition of CHEK1 (unknown origin) at 1 uM relative to control
[16] = target: Dual specificity protein kinase CLK1 (Homo sapiens) (UniProt P49759); experiment: Inhibition of CLK1 (unknown origin) at 1 uM relative to control
[17] = target: Casein kinase I isoform epsilon (Homo sapiens) (UniProt P49674); experiment: Inhibition of CSNK1E (unknown origin) at 1 uM relative to control
[18] = target: Ephrin type-B receptor 2 (Homo sapiens) (UniProt P29323); experiment: Inhibition of EPHB2 (unknown origin) at 1 uM relative to control
[19] = target: Receptor tyrosine-protein kinase erbB-4 (Homo sapiens) (UniProt Q15303); experiment: Inhibition of ERBB4 (HER4) (unknown origin) at 1 uM relative to control
[20] = target: Tyrosine-protein kinase Fes/Fps (Homo sapiens) (UniProt P07332); experiment: Inhibition of FES (FPS) (unknown origin) at 1 uM relative to control
[21] = target: Fibroblast growth factor receptor 1 (Homo sapiens) (UniProt P11362); experiment: Inhibition of FGFR1 (unknown origin) at 1 uM relative to control
[22] = target: Glycogen synthase kinase-3 beta (Homo sapiens) (UniProt P49841); experiment: Inhibition of GSK3B (unknown origin) at 1 uM relative to control
[23] = target: Inhibitor of nuclear factor kappa-B kinase subunit beta (Homo sapiens) (UniProt O14920); experiment: Inhibition of IKBKB (unknown origin) at 1 uM relative to control
[24] = target: Insulin receptor (Homo sapiens) (UniProt P06213); experiment: Inhibition of INSR (unknown origin) at 1 uM relative to control
[25] = target: Tyrosine-protein kinase Lyn (Homo sapiens) (UniProt P07948); experiment: Inhibition of LYN-B (unknown origin) at 1 uM relative to control
[26] = target: BDNF/NT-3 growth factors receptor (Homo sapiens) (UniProt Q16620); experiment: Inhibition of NTRK2 (unknown origin) at 1 uM relative to control
[27] = target: Platelet-derived growth factor receptor alpha (Homo sapiens) (UniProt P16234); experiment: Inhibition of PDGFRA (unknown origin) at 1 uM relative to control
[28] = target: Protein kinase C alpha type (Homo sapiens) (UniProt P17252); experiment: Inhibition of PRKCA (unknown origin) at 1 uM relative to control
[29] = target: Focal adhesion kinase 1 (Homo sapiens) (UniProt Q05397); experiment: Inhibition of PTK2 (unknown origin) at 1 uM relative to control
[30] = target: Rho-associated protein kinase 2 (Homo sapiens) (UniProt O75116); experiment: Inhibition of ROCK2 (unknown origin) at 1 uM relative to control
[31] = target: Serine/threonine-protein kinase Sgk1 (Homo sapiens) (UniProt O00141); experiment: Inhibition of SGK (unknown origin) at 1 uM relative to control
[32] = target: Proto-oncogene tyrosine-protein kinase Src (Homo sapiens) (UniProt P12931); experiment: Inhibition of SRC (unknown origin) at 1 uM relative to control
[33] = organism: Homo sapiens; experiment: Inhibition of 746 to 750 truncated EGFR (unknown origin) at 1 uM relative to control
[34] = target: MAP kinase-interacting serine/threonine-protein kinase 2 (Homo sapiens) (UniProt Q9HBH9); experiment: Inhibition of MKNK2 (unknown origin) at 1 uM relative to control
[35] = target: Tyrosine-protein kinase Tec (Homo sapiens) (UniProt P42680); experiment: Inhibition of TEC (unknown origin) at 1 uM relative to control
[36] = target: Activated CDC42 kinase 1 (Homo sapiens) (UniProt Q07912); experiment: Inhibition of TNK2 (unknown origin) at 1 uM relative to control

Chain of Tyrosine-protein kinase Tec (Homo sapiens) (P42680 whole entry): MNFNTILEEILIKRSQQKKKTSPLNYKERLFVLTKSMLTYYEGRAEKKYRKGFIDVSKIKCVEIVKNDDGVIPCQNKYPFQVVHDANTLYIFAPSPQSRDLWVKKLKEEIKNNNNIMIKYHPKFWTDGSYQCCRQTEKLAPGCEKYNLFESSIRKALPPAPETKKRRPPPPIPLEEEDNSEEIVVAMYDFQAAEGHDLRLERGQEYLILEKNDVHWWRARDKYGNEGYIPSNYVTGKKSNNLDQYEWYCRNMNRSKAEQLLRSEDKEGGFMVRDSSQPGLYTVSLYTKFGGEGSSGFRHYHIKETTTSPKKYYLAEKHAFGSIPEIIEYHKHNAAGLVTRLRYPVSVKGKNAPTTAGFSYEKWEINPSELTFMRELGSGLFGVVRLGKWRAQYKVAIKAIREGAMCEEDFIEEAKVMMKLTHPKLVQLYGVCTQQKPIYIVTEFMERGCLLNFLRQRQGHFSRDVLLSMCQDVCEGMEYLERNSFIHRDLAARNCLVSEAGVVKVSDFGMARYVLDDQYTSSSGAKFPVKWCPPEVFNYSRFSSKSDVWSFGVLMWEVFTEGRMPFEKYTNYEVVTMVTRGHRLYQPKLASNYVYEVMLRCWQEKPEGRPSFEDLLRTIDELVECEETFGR
Chain of Cyclin-dependent kinase 1/cyclin B1 (Homo sapiens) (P06493 whole entry, looked up): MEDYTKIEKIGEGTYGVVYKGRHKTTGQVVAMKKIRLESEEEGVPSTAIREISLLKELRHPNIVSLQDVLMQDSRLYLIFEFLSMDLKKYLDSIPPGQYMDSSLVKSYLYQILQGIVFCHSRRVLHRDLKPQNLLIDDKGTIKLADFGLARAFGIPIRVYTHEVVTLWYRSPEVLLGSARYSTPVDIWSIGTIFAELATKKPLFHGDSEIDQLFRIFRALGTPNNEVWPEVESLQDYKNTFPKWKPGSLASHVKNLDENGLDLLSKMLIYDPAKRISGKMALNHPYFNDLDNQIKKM
Chain of Cyclin-dependent kinase 1/cyclin B1 (Homo sapiens) (P14635 whole entry, looked up): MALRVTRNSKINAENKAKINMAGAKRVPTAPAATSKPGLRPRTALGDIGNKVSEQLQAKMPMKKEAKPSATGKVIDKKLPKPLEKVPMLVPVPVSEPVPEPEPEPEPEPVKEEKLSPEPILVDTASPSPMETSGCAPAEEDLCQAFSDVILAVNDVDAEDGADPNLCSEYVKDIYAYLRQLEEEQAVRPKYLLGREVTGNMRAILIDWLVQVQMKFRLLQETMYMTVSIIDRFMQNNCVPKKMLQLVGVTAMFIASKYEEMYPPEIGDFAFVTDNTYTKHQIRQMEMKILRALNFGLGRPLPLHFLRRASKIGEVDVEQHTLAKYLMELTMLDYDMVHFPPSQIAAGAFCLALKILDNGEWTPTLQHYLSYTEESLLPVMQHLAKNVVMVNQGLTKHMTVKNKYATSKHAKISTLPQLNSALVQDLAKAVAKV
Chain of Receptor tyrosine-protein kinase erbB-4 (Homo sapiens) (Q15303 whole entry): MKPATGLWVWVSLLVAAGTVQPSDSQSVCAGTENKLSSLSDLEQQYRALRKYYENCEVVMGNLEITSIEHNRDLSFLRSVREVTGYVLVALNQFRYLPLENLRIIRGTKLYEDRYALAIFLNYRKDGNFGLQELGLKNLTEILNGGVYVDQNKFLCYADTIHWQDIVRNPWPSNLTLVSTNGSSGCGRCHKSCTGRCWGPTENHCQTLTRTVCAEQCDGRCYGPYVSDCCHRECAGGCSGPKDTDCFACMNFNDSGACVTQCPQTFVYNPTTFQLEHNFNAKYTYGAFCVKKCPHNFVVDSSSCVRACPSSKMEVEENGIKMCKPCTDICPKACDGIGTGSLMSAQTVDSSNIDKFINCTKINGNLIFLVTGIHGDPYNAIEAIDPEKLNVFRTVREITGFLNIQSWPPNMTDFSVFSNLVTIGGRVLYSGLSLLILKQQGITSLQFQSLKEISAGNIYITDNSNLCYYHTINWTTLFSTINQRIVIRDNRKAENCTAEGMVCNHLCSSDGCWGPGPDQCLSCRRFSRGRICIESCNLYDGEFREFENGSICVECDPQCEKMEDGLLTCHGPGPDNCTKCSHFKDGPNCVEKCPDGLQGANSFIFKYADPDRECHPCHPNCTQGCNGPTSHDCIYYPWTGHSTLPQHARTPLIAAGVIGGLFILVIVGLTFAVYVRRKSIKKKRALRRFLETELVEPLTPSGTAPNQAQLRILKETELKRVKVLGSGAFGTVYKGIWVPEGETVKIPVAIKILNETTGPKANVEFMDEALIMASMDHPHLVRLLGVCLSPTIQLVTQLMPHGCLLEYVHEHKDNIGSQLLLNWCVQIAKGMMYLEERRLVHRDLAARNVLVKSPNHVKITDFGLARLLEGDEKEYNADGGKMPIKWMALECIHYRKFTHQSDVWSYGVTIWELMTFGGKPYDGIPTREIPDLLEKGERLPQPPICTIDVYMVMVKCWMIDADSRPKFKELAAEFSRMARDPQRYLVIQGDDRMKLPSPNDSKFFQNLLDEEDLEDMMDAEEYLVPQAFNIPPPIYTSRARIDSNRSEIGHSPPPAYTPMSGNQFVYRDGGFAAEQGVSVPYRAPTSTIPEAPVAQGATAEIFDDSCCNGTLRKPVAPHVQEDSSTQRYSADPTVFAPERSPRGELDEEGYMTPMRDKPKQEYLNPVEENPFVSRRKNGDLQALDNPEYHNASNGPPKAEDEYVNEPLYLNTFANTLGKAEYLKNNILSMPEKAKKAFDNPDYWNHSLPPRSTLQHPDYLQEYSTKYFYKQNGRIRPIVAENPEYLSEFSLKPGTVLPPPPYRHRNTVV
Chain of BDNF/NT-3 growth factors receptor (Homo sapiens) (Q16620 32-822 limits assumed): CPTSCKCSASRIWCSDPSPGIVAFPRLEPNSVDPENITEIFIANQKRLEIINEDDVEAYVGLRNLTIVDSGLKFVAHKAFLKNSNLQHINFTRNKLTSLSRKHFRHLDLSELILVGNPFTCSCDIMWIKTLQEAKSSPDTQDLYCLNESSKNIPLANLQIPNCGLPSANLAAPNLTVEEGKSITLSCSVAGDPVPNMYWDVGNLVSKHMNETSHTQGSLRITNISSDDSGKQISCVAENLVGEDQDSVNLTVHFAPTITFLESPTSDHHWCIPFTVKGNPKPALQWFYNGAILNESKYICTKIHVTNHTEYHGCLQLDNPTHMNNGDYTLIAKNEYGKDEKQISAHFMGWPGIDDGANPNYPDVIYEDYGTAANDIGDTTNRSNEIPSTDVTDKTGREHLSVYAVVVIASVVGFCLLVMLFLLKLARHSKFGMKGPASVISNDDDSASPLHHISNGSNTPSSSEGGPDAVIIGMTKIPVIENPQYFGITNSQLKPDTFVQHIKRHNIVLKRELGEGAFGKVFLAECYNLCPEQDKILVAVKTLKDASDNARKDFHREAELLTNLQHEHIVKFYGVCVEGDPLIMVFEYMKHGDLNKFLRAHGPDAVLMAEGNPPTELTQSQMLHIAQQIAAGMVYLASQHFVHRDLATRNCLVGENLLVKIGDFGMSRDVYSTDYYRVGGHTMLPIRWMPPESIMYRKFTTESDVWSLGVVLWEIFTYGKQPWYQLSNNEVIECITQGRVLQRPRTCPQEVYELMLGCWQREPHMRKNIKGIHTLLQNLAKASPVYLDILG
Chain of Dual specificity protein kinase CLK1 (Homo sapiens) (P49759 whole entry, looked up, canonical isoform): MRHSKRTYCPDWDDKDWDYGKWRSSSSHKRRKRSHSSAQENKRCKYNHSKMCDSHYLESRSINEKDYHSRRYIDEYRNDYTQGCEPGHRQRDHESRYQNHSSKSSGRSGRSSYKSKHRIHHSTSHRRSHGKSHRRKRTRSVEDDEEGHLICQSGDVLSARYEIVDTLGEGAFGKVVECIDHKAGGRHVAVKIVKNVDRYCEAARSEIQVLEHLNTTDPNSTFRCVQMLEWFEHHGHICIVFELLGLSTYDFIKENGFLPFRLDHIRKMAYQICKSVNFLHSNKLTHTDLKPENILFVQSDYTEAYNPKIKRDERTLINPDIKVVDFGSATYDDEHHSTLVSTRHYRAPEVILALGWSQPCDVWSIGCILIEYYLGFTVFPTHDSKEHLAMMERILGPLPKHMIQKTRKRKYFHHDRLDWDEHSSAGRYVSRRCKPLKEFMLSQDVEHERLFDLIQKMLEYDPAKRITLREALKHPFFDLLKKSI
Chain of Glycogen synthase kinase-3 beta (Homo sapiens) (P49841 whole entry, looked up): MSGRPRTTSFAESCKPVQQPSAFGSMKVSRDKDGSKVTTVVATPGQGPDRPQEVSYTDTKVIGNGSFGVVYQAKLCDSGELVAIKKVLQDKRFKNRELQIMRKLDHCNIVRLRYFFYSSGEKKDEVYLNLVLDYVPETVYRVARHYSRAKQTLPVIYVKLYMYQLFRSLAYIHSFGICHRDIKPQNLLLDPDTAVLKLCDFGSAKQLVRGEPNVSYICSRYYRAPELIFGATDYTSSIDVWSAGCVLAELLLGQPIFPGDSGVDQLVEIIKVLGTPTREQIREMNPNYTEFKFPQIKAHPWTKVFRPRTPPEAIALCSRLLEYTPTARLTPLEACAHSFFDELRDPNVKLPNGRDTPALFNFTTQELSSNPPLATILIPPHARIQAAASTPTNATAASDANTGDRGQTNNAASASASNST

Compound: C=CC(=O)Nc1cc(Nc2nccc(-c3cn4c5c(cccc35)CCC4)n2)c(OC)cc1N(C)CCN(C)C
- IC50 [1]: 0.109 µM
- half-life [2]: > 3 h
- half-life [3]: 0.198 h
- CLint scaled [4]: 54 mL/min/kg
- CLint scaled [5]: 63.4 mL/min/kg
- AUC(0-inf) [6]: 1020 ng·h/mL
- MRT [7]: 5.7 h
- bioavailability [8]: 52.4%
- clearance [9]: 86.2 mL/min/kg
- inhibition in vivo at 5 mg/kg [10]: 46.8%
- Activity [11]: Non-Toxic
- IC50 [12]: 8.46 µM
- inhibition [13]: 20%
- inhibition [14]: 5%
- inhibition [15]: -6%
- inhibition [16]: 20%
- inhibition [17]: 3%
- inhibition [18]: 6%
- inhibition [19]: 78%
- inhibition [20]: 42%
- inhibition [21]: 7%
- inhibition [22]: 7%
- inhibition [23]: 0%
- inhibition [24]: 36%
- inhibition [25]: 15%
- inhibition [26]: -1%
- inhibition [27]: 13%
- inhibition [28]: 1%
- inhibition [29]: 73%
- inhibition [30]: 0%
- inhibition [31]: 10%
- inhibition [32]: 16%
- inhibition [33]: 110%
- inhibition [34]: 117%
- inhibition [35]: 52%
- inhibition [36]: 75%
